ChEMBL document CHEMBL3352384, “Synthesis and biological activity of new salicylanilide N,N-disubstituted carbamates and thiocarbamates” (Bioorg Med Chem, 2014)
≈ marks a conversion by molar mass, not a printed value.

What was measured:
Mycobacterium kansasii [1] = experiment: Antimycobacterial activity against Mycobacterium kansasii 235/80 assessed as complete growth inhibition after 14 days; type: functional; conditions: 235/80, 336 h
Summary of the method: (§1)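 Dilutions of M. kansasii inoculum were 10-4 for strain 235/80 and 10-5 for clinical isolate 6509/96. MIC was the lowest concentration giving complete growth inhibition, run in quadruplicate and repeated twice.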

Mycobacterium avium [2] = experiment: Antimycobacterial activity against Isoniazid, rifampicin, ofloxacin and ethambutol-resistant Mycobacterium avium 330/88 assessed as complete growth inhibition after 14 days; type: functional; conditions: 330/88, 336 h
Summary of the method: (§2)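 M. tuberculosis 331/88 (H37Rv) inoculum diluted 10-3, M. avium 330/88 diluted 10-5. MIC is the lowest concentration giving complete growth inhibition. Isoniazid and p-aminosalicylic acid as references. Quadruplicate, repeated twice.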

Mycobacterium kansasii [3] = experiment: Antimycobacterial activity against Mycobacterium kansasii 235/80 assessed as complete growth inhibition after 21 days; type: functional; conditions: 235/80, 504 h; summary of the method: as §1
Mycobacterium kansasii [4] = experiment: Antimycobacterial activity against clinical isolate Mycobacterium kansasii 6509/96 assessed as complete growth inhibition after 21 days; type: functional; conditions: 6509/96, 504 h; summary of the method: as §1
[5] = tested on: Mycobacterium tuberculosis; experiment: Antimycobacterial activity against Mycobacterium tuberculosis H37Rv 331/88 assessed as complete growth inhibition after 21 days; type: functional; conditions: H37Rv 331/88, 504 h; summary of the method: as §2
[6] = Selectivity index, ratio of IC50 for human HepG2 cells to MIC for Mycobacterium tuberculosis H37Rv; type: toxicity, cell-based; conditions: read-out: Selectivity Index
Summary of the method: (§3)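 Selectivity index = HepG2 IC50 / MIC. HepG2 cells (passage 3–4) grown in Eagle's MEM with 10% FBS, L-glutamine and non-essential amino acids. Compounds added from DMSO, eight concentrations in triplicate, tetrazolium-reduction colorimetric read-out.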

HepG2 = experiment: Cytotoxicity against human HepG2 cells assessed as reduction in cell viability after 24 hrs by MTS assay; type: cell-based; conditions: HepG2, 24 h
Summary of the method: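 HepG2 hepatocellular carcinoma cells (passage 3–4) were grown in Eagle's MEM with 10% FBS, 1% L-glutamine and non-essential amino acids. Compounds were added from DMSO at eight concentrations in triplicate, with 10% DMSO as the 0% viability control. Viability was read by tetrazolium salt reduction (CellTiter 96 AQueous One). IC50 is the concentration reducing viability to 50% of control.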

Mycobacterium kansasii [7] = experiment: Antimycobacterial activity against Mycobacterium kansasii 235/80 assessed as complete growth inhibition after 7 days; type: functional; conditions: 235/80, 168 h; summary of the method: as §1
Mycobacterium kansasii [8] = experiment: Antimycobacterial activity against clinical isolate Mycobacterium kansasii 6509/96 assessed as complete growth inhibition after 14 days; type: functional; conditions: 6509/96, 336 h; summary of the method: as §1
Mycobacterium avium [9] = experiment: Antimycobacterial activity against Isoniazid, rifampicin, ofloxacin and ethambutol-resistant Mycobacterium avium 330/88 assessed as complete growth inhibition after 21 days; type: functional; conditions: 330/88, 504 h; summary of the method: as §2
Mycobacterium kansasii [10] = experiment: Antimycobacterial activity against clinical isolate Mycobacterium kansasii 6509/96 assessed as complete growth inhibition after 7 days; type: functional; conditions: 6509/96, 168 h; summary of the method: as §1
[11] = Inhibition of Mycobacterium tuberculosis H37Rv isocitrate lyase assessed as glyoxylate phenyl hydrazone formation at 10 uM
[12] = Selectivity index, ratio of IC50 for human HepG2 cells to MIC for atypical mycobacteria
Summary of the method: as §3, with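 “read-out. IC50 is the concentration reducing viability to 50% of control; 10% DMSO as 0% viability.” for “read-out.”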

[13] = tested on: Mycobacterium tuberculosis; experiment: Antimycobacterial activity against Mycobacterium tuberculosis H37Rv 331/88 assessed as complete growth inhibition after 14 days; type: functional; conditions: H37Rv 331/88, 336 h; summary of the method: as §2

Structure (SMILES)	MIC (Mycobacterium kansasii [1]) [µM]	MIC (Mycobacterium avium [2]) [µM]	MIC (Mycobacterium kansasii [3]) [µM]	MIC (Mycobacterium kansasii [4]) [µM]	MIC [5] [µM]	selectivity ratio [6]	IC50 (HepG2) [µM]	MIC (Mycobacterium kansasii [7]) [µM]	MIC (Mycobacterium kansasii [8]) [µM]	MIC (Mycobacterium avium [9]) [µM]	MIC (Mycobacterium kansasii [10]) [µM]	inhibition [11] [%]	Selectivity Index [12]	MIC [13] [µM]
O=C(O)CC[N+](=O)[O-]	> 1000	> 1000	> 1000	> 1000	> 1000	< 0.7	692	> 1000	> 1000	> 1000	> 1000	25	<0.7	–
CN(C)C(=S)Oc1ccccc1C(=O)Nc1ccccc1	> 1000	> 1000	> 1000	> 1000	> 1000	–	> 500	> 1000	> 1000	> 1000	> 1000	6	–	> 1000
CN(C)C(=O)Oc1ccc(Cl)cc1C(=O)Nc1ccc(Br)cc1	125 (≈ 49.7 µg/mL)	62.5 (≈ 24.9 µg/mL)	125 (≈ 49.7 µg/mL)	62.5 (≈ 24.9 µg/mL)	16 (≈ 6.36 µg/mL)	21.4	342	62.5 (≈ 24.9 µg/mL)	62.5 (≈ 24.9 µg/mL)	62.5 (≈ 24.9 µg/mL)	62.5 (≈ 24.9 µg/mL)	9	<=5.5	16 (≈ 6.36 µg/mL)
O=C(Nc1ccc(Cl)cc1)c1cc(Cl)ccc1OC(=O)N(c1ccccc1)c1ccccc1	125 (≈ 59.7 µg/mL)	250 (≈ 119 µg/mL)	125 (≈ 59.7 µg/mL)	62.5 (≈ 29.8 µg/mL)	250 (≈ 119 µg/mL)	–	> 100	32 (≈ 15.3 µg/mL)	62.5 (≈ 29.8 µg/mL)	250 (≈ 119 µg/mL)	32 (≈ 15.3 µg/mL)	20	–	250 (≈ 119 µg/mL)
CN(C(=O)Oc1ccccc1C(=O)Nc1ccccc1)c1ccccc1	500 (≈ 173 µg/mL)	> 1000	500 (≈ 173 µg/mL)	1000 (≈ 346 µg/mL)	250 (≈ 86.6 µg/mL)	1.1	280	250 (≈ 86.6 µg/mL)	500 (≈ 173 µg/mL)	> 1000	250 (≈ 86.6 µg/mL)	3	<=1.1	250 (≈ 86.6 µg/mL)
Nc1ccc(C(=O)O)c(O)c1 [AMINOSALICYLIC ACID]	1000 (≈ 153 µg/mL)	32 (≈ 4.9 µg/mL)	> 1000	500 (≈ 76.6 µg/mL)	62.5 (≈ 9.57 µg/mL)	35.8	2240	125 (≈ 19.1 µg/mL)	125 (≈ 19.1 µg/mL)	125 (≈ 19.1 µg/mL)	32 (≈ 4.9 µg/mL)	10	<2.2	62.5 (≈ 9.57 µg/mL)
O=C(Nc1ccc(C(F)(F)F)cc1)c1cc(Cl)ccc1OC(=O)N(c1ccccc1)c1ccccc1	125 (≈ 63.9 µg/mL)	250 (≈ 128 µg/mL)	125 (≈ 63.9 µg/mL)	125 (≈ 63.9 µg/mL)	125 (≈ 63.9 µg/mL)	–	> 100	125 (≈ 63.9 µg/mL)	125 (≈ 63.9 µg/mL)	250 (≈ 128 µg/mL)	125 (≈ 63.9 µg/mL)	21	–	125 (≈ 63.9 µg/mL)
O=C(Nc1ccccc1)c1ccccc1O [SALICYLANILIDE]	250 (≈ 53.3 µg/mL)	125 (≈ 26.7 µg/mL)	250 (≈ 53.3 µg/mL)	250 (≈ 53.3 µg/mL)	125 (≈ 26.7 µg/mL)	0.7	89.8	125 (≈ 26.7 µg/mL)	250 (≈ 53.3 µg/mL)	250 (≈ 53.3 µg/mL)	125 (≈ 26.7 µg/mL)	9	0.36	32 (≈ 6.82 µg/mL)
CN(C(=O)Oc1ccc(Cl)cc1C(=O)Nc1ccc(F)cc1)c1ccccc1	125 (≈ 49.9 µg/mL)	250 (≈ 99.7 µg/mL)	125 (≈ 49.9 µg/mL)	125 (≈ 49.9 µg/mL)	62.5 (≈ 24.9 µg/mL)	8.2	512	62.5 (≈ 24.9 µg/mL)	125 (≈ 49.9 µg/mL)	250 (≈ 99.7 µg/mL)	62.5 (≈ 24.9 µg/mL)	14	<=8.2	32 (≈ 12.8 µg/mL)
CN(C)C(=O)Oc1ccccc1C(=O)Nc1ccccc1	1000 (≈ 284 µg/mL)	1000 (≈ 284 µg/mL)	1000 (≈ 284 µg/mL)	1000 (≈ 284 µg/mL)	1000 (≈ 284 µg/mL)	6	5990	1000 (≈ 284 µg/mL)	1000 (≈ 284 µg/mL)	1000 (≈ 284 µg/mL)	1000 (≈ 284 µg/mL)	10	6	1000 (≈ 284 µg/mL)
